≈ marks a conversion by molar mass, not a printed value.
Tests used:
Solubility study = assay type: physicochemical; conditions: doubly distilled water, 25 °C, thermodynamic from solid
Procedure, shortened: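 Excess solid was placed in doubly distilled water and shaken at 100 times/min at 25 °C for 24 h. It then stood a further 24 h at 25 °C and was centrifuged. The supernatant was assayed by HPLC on a Polar-RP column at 35 °C, with UV at 230 nm and pH 2.5 phosphate buffer/acetonitrile.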

hRMECs = assay: Cellular internalization by confocal scanning microscopy; assay type: cell-based, human; conditions: 100 μmol/L, 37 °C
Procedure, shortened: (§1)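 Cells were seeded on confocal dishes at 5×10³ cells/well and grown 24 h at 37 °C. They were then exposed to 100 μmol/L test compound or fluorescein for 2 h or 6 h, and washed three times with HBSS. Intracellular fluorescence was imaged by laser scanning confocal microscopy, with excitation at 488 nm for fluorescein and 405 nm for the conjugate.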

[1] = Transport across hRMECs monolayer cells; assay type: in vitro ADME; conditions: human
Procedure, shortened: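 hRMEC monolayers were grown on 24-well 0.4 μm polycarbonate Transwells and used at TEER 200 Ω. After rinsing, 100 μmol/L compound in 37 °C HBSS was added apically. Basolateral samples were taken at 30, 60, 120, 240 and 360 min with replacement and analysed by HPLC (UV 230 nm). Papp=(ΔQ/Δt)/(A×C0), with A 0.33 cm², n=3. The ratio is Papp test/Papp fluorescein; a competition set used 24 h pre-incubation with 10 mmol/L taurine in both chambers.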

ARPE-19 = assay: Cellular internalization by confocal scanning microscopy; assay type: cell-based; conditions: ARPE-19, 100 μmol/L, 37 °C
Procedure, shortened: as §1

[2] = Transport across ARPE-19 monolayer cells; assay type: in vitro ADME; conditions: human
Procedure, shortened: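 ARPE-19 cells were seeded at 2.5×10⁵ cells/insert on 12-well 0.4 μm polycarbonate Transwells and used once TEER reached 150 Ω. After two HBSS rinses, 100 μmol/L compound in 37 °C HBSS was added apically. Basolateral samples were taken at 30, 60, 120, 240 and 360 min with replacement and analysed by HPLC. Papp=(ΔQ/Δt)/(A×C0), with A 1.12 cm², n=3. The ratio is Papp test/Papp fluorescein; a competition set used 24 h pre-incubation with 10 mmol/L taurine.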

[3] = n-octanol/water partition coefficient, shake flask method; assay type: physicochemical
Procedure, shortened: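 Shake-flask method: n-octanol and water were mutually presaturated (24 h shaking, 4000 rpm 10 min). The compound was dissolved in water-saturated octanol and mixed with an equal volume of octanol-saturated water. The mixture was shaken at 100 times/min at 25 °C for 24 h and centrifuged at 4000 rpm for 10 min. Both phases were diluted and quantified by HPLC (UV 230 nm), and P was calculated as C(oil)/C(water).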

- solubility at 24 h (Solubility study): 6.75 µg/mL (≈ 20.3 µM)
- intracellular fluorescence (cellular uptake) (hRMECs; 2 h): strong fluorescence
- intracellular fluorescence (cellular retention) (hRMECs; 6 h): almost no fluorescein was observed
- Papp at 360 min, 100 μmol/L [1]: 7.23 ± 0.92 ×10⁻⁶ cm/s
- intracellular fluorescence (cellular uptake) (ARPE-19; 2 h): strong fluorescence
- intracellular fluorescence (cellular retention) (ARPE-19; 6 h): almost no fluorescein was observed
- Papp at 360 min, 100 μmol/L [2]: 5.56 ± 0.8 ×10⁻⁶ cm/s
- logP at 24 h [3]: 1.55
SMILES: O=C1OC2(c3ccc(O)cc3Oc3cc(O)ccc32)c2ccccc21 [Fluorescein]

Source: PMC4629109 (Acta Pharmaceutica Sinica. B, 2014)
